Rows were chosen to be rich in hits. Some 2.3% of all compounds tested hit in one or more screens of this group.
TRPC4 block = inhibitors of mouse TRPC4 channel; Q9QUQ5; HEK293 TRPC4beta/mu-opioid, DAMGO-evoked Fluo4 calcium flux; active compounds read low; B-score at 10 µM; 300,000 compounds, 0.39% hits; AID 2247;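 active = B-score over 3 SD under the library average, no early fluorescence shift, positive overall ratio signal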
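Assay system – HEK293 line stably carrying TRPC4beta and mu-opioid receptor · Doses – single dose · Detection – Fluo4 calcium-dye fluorescence, kinetic read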
TRPC4 act = TRPC4 (mouse) channel activation; HEK293 TRPC4beta/mu-opioid, Fluo4 calcium fluorescence; active compounds read high; B-score at 10 µM; 310,000 compounds, 0.49% hits; AID 2237;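 active = B-score above 5 SD of library B-scores, and initial fluorescence ratio not above library mean plus 5 SD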;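 note: positive B-score marks a calcium rise read as TRPC4 activation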
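Assay system: HEK293 stable line with TRPC4beta plus mu-opioid receptor; schedule: 45 min room-temperature Fluo4 loading, 110 s read; technique: kinetic Fluo4 calcium fluorescence; evaluation: integrated baseline-normalised fluorescence ratio, converted to per-well B score; controls: buffer (low) and maximal DAMGO (high)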
TRPC6 activator = activates the mouse TRPC6 cation channel. HEK293-TRPC6 membrane potential dye fluorescence; active compounds read high. 310,000 compounds, 0.13% hits. Q61143. AID 2550. B-score at 10 µM;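 active = B-score of the integrated fluorescence ratio above library mean plus 3 SD, and starting fluorescence ratio within library mean plus 5 SD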;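 note: higher score means more depolarization so channel activation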
TRPC4 PAM = TRPC4 (mouse) allosteric potentiation. HEK293 TRPC4beta/mu-opioid, DAMGO EC20, Fluo-4 Ca2+ flux; active compounds read high. B-score at 10 µM. 310,000 compounds, 0.42% hits. AID 2227;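 active = B-score of calcium response area above 5 SD of library B-scores, with initial fluorescence ratio within 5 SD of library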;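 note: B-score of integrated fluorescence ratio over time as area under calcium response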
TRPC6 inhibitor = inhibitors of mouse TRPC6 channel; 310,000 compounds, 1.1% hits; B-score at 10 µM; HEK293-TRPC6, membrane potential dye, ACh-evoked depolarization; active compounds read low;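 active = B-score under library mean minus 3 SD, initial fluorescence not abnormally high, positive integrated signal ratio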;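 note: B-score derived from integrated fluorescence ratio over the kinetic read; more negative B-score means stronger inhibition of depolarization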
TRPC4 sel inh 2 = mouse TRPC4 off-target activity of TRPC6 inhibitors, second screen. shares compounds with TRPC6 inhibitor. inhibition, % at 10 µM. HEK293 TRPC4/MOR, membrane potential dye fluorescence; channel activated by saturating DAMGO dose. 920 compounds, 42% hits;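 active = compounds whose fluorescence signal differed from control wells by over 3 SD, either direction, in both duplicate plates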
TRPC4 spec = tests whether TRPC6 inhibitors also affect mouse TRPC4. shares compounds with TRPC6 inhibitor. HEK293 TRPC4/mu-opioid, membrane potential fluorescence. activity change, negative = inhibition, % at 10 µM. 920 compounds, 61% hits. AID 2777;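 active = rise or fall in signal beyond 3 SD of buffer-only wells in both replicate plates, either sign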;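 note: integrated kinetic ratio of fluorescence range over baseline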
HEK293 MPD ctr 2-1 = second counter-screen for TRPC6 inhibitors: parental HEK293 cells. 920 compounds, 31% hits. parental HEK293 membrane potential dye fluorescence; maximal acetylcholine challenge after compound addition. shares compounds with TRPC6 inhibitor. AID 2779. signal change vs control, % at 10 µM;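 active = membrane potential signal moving either way by over 3 SD of the maximum-effect control, in both duplicate plates, meaning non-specific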
HEK293 MPD ctr-1 = parental HEK293 nonspecific activity of TRPC6 inhibitors; shares compounds with TRPC6 inhibitor; parental HEK293 membrane potential dye fluorescence; membrane potential signal change, % at 10 µM; AID 2780; 920 compounds, 60% hits;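 active = membrane potential signal shifting up or down by more than 3 SD of buffer-only wells, on both duplicate plates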
HEK293 MPD ctr-2 = parental HEK293 nonspecific activity of TRPC6 modulators. shares compounds with TRPC6 inhibitor. membrane potential dye fluorescence. membrane potential signal change, % at 10 µM. 2,400 compounds, 51% hits. AID 488924;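 active = membrane potential signal moves up or down beyond 5 SD from buffer-only wells, on both duplicate plates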
HEK293 MPD ctr 2-2 = parental HEK293 nonspecific activity of TRPC6 modulators, second screen; shares compounds with TRPC6 inhibitor; 2,400 compounds, 14% hits; inhibition, % at 10 µM; membrane potential dye fluorescence; after compound, maximal acetylcholine stimulation;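 active = membrane potential signal drops by more than 5 SD from the mean control signal, in both duplicate plates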;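 note: plate controls were acetylcholine ECmax control wells for no effect and buffer only wells for full effect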
TRPC4 ctr mod = tests whether TRPC6 modulators also affect mouse TRPC4; shares compounds with TRPC6 inhibitor; HEK293 TRPC4/mu-opioid, membrane potential fluorescence; percent change from control (negative = decrease, positive = increase), % at 10 µM; 2,400 compounds, 69% hits; AID 488927;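 active = membrane potential signal moved up or down beyond 5 SD of buffer control wells, in both duplicate plates, actives on both sides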;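 note: plate controls were assay buffer wells for no effect and DAMGO maximal-effect wells for full effect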
TRPC4 ctr inh 2 = second check of whether TRPC6 modulators also affect mouse TRPC4; inhibition, % at 10 µM; 2,400 compounds, 55% hits; shares compounds with TRPC6 inhibitor; HEK293 TRPC4/mu-opioid, membrane potential dye fluorescence; stimulated with maximal-effect DAMGO;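 active = drop in membrane potential signal beyond 5 SD of the control wells in both duplicate plates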;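 note: TRPC4 counter screen for TRPC6 hits run under conditions tuned for TRPC6 not TRPC4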
TRPC6 block conf = confirmation of mouse TRPC6 inhibitors; shares compounds with TRPC6 inhibitor; HEK293-TRPC6, membrane potential dye, ACh-evoked depolarization; inhibition, % at 10 µM; 3,300 compounds, 43% hits;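 active = fluorescence ratio falls more than 5 SD below the full-stimulation control mean, in both duplicate runs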;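 note: integrated fluorescence ratio of peak minus minimum over baseline after agonist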
TRPC6 act confirm = mouse TRPC6 activator confirmation; 2,800 compounds, 11% hits; activation, % at 10 µM; AID 488961; HEK293-TRPC6 membrane potential dye fluorescence, FDSS; shares compounds with TRPC6 inhibitor;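 active = ratio signal rise beyond 5 SD above unstimulated control wells' mean, seen in both duplicate runs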;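 note: plate controls were buffer EC0 wells for no effect and acetylcholine ECmax response for full effect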
* = called active by the depositor; i = inactive; . = not tested or not shown.

SMILES | TRPC4 block | TRPC4 act | TRPC6 activator | TRPC4 PAM | TRPC6 inhibitor | HEK293 MPD ctr-2 | HEK293 MPD ctr 2-2 | TRPC4 ctr mod | TRPC4 ctr inh 2 | TRPC6 block conf | TRPC6 act confirm | others
O=C(CSc1ncc(-c2ccccc2)n1CC1CCCO1)N1CCCCC1 (centres undefined) | i | i | i | i | -5.98* | 99.5%* | i | 13.0%* | i | i | .
CN(C)c1ccc(NC(=O)CN2CCC(O)(c3ccccc3)CC2)cc1 | i | i | i | i | i | . | . | . | . | . | .
Cc1cccc2nc(-c3cccnc3)c(NCCC(C)C)n12 | i | i | i | i | -5.53* | i | i | -24.0%* | 83.5%* | 41.0%* | i
CC(C)(C)n1nnnc1C(c1cc2cc3c(cc2[nH]c1=O)OCCO3)N1CCSCC1 (centres undefined) | i | i | i | i | -5.17* | i | i | i | i | 52.5%* | .
CCc1ccc(C(C(=O)NC(C)(C)CC)N(Cc2ccco2)C(=O)Cn2nnc3ccccc32)cc1 (centres undefined) | i | i | i | i | i | . | . | . | . | . | .
COc1ccc(C(=O)OCC(=O)NC(=O)NC2CCCC2)c(OC)c1 | i | i | i | i | i | . | . | . | . | . | .
CCOC(=O)CNC(=O)Cn1cnc2c(nnn2-c2ccc(OC)cc2)c1=O | i | i | i | i | -9.52* | . | . | . | . | i | i | TRPC4 sel inh 2=i;TRPC4 spec=i;HEK293 MPD ctr 2-1=i;HEK293 MPD ctr-1=i
NC(=O)COC(=O)C1c2ccccc2Oc2ccccc21 | i | i | i | i | i | . | . | . | . | . | .
CN(C)CCOc1nc(-c2ccccc2)nc2c1oc1ccccc12 | i | 45* | i | i | -8.87* | . | . | . | . | i | i | TRPC4 sel inh 2=62.0%*;TRPC4 spec=i;HEK293 MPD ctr 2-1=i;HEK293 MPD ctr-1=i
Cc1[nH]n(-c2ccccc2)c(=O)c1/C=N/NC(=O)c1ccc(O)cc1O | i | i | i | i | i | . | . | . | . | . | .
COc1cc(OC)c2c(-c3ccccc3)cc(=O)oc2c1C(CCN1CCN(c2ccccc2)CC1)c1ccc(N(C)C)cc1 (centres undefined) | i | i | i | i | i | . | . | . | . | . | .
OC(CN1CCN(Cc2ccc3c(c2)OCO3)CC1)c1c[nH]c2ccccc12 (centres undefined) | i | i | i | i | i | . | . | . | . | . | .
NC(=O)NCc1cccs1 | i | i | i | i | i | . | . | . | . | . | .
CCOC(=O)c1c(-c2ccccc2)nnn1-c1nc(OCC)nc(N2CCCCC2)n1 | i | i | 15.8* | i | i | 354.5%* | i | 91.0%* | i | i | 176.5%*
